A short description of data set [1]: Volume of distribution at steady state in Sprague-Dawley rat at 2 mg/kg, iv administered as single dose. It is filed as ADME, organism-based. The following applies: in vivo, read-out: Vdss. An outline of the steps:
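Male Sprague-Dawley rats (n=3), single dose. IV 2 mg/kg in 1% DMA/9% Cremophor/90% saline; PO 10 mg/kg in 0.5% CMC-Na. For one compound, IV 10 mg/kg in DMSO/Tween 80/PEG40 and PO 10 mg/kg in 10% DMSO/5% Tween 80/85% saline.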

Data set [2] has as its target Tyrosine-protein kinase receptor TYRO3 (Homo sapiens) (UniProt Q06418). Nature of the data set: Inhibition of recombinant TYRO3 (unknown origin) using poly (Glu, Tyr) 4:1 as substrate at 1000 nM incubated for 60 mins by ELISA relative to control. The procedure, abridged:
(§1)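 Recombinant tyrosine kinases assayed on wells precoated with poly(Glu,Tyr)4:1 (20 µg/mL). ATP 10 µmol/L in HEPES pH 7.4 buffer with MgCl2, MnCl2, Na3VO4 and DTT; compound in 1% DMSO, 1% DMSO as control. Reaction 60 min at 37 °C. Phosphotyrosine detected with PY99 and HRP anti-mouse, o-phenylenediamine, A490. Inhibition % relative to control; two experiments.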

Data set [3] concerns the target Proto-oncogene tyrosine-protein kinase ROS (Homo sapiens) (UniProt P08922). Briefly: Inhibition of recombinant ROS1 (unknown origin) using poly (Glu, Tyr) 4:1 as substrate at 1000 nM incubated for 60 mins by ELISA relative to control. An outline of the steps:
as §1
On the technique in general: In an ELISA, binding on a coated surface is turned into a signal by an enzyme label.

The nature of data set [4]: Selectivity ratio of IC50 for human AGS cells to IC50 for human MKN45 cells. It counts as ADME, cell-based. The procedure, abridged:
(§2)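 Both IC50s in each ratio come from one proliferation assay. Cells were seeded and exposed the next day to a range of concentrations for 72 h, then read by SRB or MTT. IC50s were fitted by four-parameter concentration–response, with each concentration at least in triplicate and at least 2 experiments. BaF3/TPR-Met is murine pre-B BaF3 transfected with TPR-MET and puromycin-selected.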

Data set [5] can be described thus: Selectivity ratio of IC50 for human SNU16 cells to IC50 for human EBC1 cells. The following applies: snu-16. It is filed as ADME, cell-based.
The nature of data set [6]: Selectivity ratio of IC50 for human SNU1 cells to IC50 for human MKN45 cells. It is filed as ADME, cell-based. The following applies: mkn-45.
The target of data set [7] is T1, Hepatocyte growth factor receptor (Homo sapiens, UniProt P08581). Briefly: Inhibition of c-Met in HGF stimulated human U87MG cells assessed as reduction in ERK phosphorylation at Threonine 202 at 10 nM after 1 hr by Western blot analysis. It is filed as cell-based. As to conditions: U-87MG ATCC. The procedure, abridged: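 U87MG cells serum-starved 24 h, treated 1 h at 37 °C, then stimulated with HGF 100 ng/mL for 15 min. Lysed in SDS buffer, run on 10% SDS-PAGE and immunoblotted for phospho-ERK1/2 and phospho-AKT; ECL detection.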
T1 sequence (P08581 whole entry): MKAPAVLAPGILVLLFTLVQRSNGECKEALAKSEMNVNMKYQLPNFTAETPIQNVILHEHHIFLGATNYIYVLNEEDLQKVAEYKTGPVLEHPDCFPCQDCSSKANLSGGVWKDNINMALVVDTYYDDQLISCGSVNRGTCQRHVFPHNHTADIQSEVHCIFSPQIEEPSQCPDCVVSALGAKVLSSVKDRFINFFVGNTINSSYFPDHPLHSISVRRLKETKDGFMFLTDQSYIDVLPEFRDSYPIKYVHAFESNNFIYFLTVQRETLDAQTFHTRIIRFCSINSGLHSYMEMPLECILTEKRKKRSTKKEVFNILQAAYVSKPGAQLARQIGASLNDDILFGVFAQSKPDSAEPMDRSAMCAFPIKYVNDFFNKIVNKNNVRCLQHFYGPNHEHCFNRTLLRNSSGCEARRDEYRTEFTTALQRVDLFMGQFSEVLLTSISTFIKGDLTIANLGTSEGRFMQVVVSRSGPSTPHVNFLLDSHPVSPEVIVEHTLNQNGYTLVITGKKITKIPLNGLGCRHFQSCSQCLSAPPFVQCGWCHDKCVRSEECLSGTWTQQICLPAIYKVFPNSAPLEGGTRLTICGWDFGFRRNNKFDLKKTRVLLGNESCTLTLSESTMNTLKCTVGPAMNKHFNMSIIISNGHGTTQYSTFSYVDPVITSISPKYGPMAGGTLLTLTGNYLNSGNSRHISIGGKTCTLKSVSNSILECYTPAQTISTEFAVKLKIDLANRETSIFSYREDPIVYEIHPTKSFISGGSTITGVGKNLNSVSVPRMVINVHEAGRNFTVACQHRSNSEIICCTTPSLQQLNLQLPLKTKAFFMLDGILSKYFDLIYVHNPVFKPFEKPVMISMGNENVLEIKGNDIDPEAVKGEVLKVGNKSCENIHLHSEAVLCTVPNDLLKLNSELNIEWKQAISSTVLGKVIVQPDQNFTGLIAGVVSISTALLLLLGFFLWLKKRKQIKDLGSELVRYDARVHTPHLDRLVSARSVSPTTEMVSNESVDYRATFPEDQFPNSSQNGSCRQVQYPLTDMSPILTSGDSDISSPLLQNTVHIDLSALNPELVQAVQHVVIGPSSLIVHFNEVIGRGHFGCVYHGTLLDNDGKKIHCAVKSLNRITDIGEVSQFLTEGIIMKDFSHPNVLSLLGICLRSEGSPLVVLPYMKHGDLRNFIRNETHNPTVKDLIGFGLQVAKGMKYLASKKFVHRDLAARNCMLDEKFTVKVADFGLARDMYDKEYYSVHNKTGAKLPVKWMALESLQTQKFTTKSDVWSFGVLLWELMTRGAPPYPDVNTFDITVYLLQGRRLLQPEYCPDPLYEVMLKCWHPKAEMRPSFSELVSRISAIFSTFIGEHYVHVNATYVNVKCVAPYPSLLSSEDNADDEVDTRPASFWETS
(In general: Immunoblotting shows a protein as a band on a membrane.)

Data set [8] has as its target T1, Hepatocyte growth factor receptor. Briefly: Inhibition of c-Met in HGF stimulated human U87MG cells assessed as reduction in ERK phosphorylation at Tyrosine 204 at 10 nM after 1 hr by Western blot analysis. It is filed as cell-based. As to conditions: U-87MG ATCC. The procedure, abridged:
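U87MG cells serum-starved 24 h, pretreated with compound 1 h at 37 °C, then stimulated with HGF (100 ng/mL) for 15 min. Lysed in 1× SDS sample buffer, resolved by 10% SDS-PAGE and blotted to nitrocellulose. Probed for phospho-c-Met, phospho-ERK1/2, phospho-AKT and totals, with GAPDH as loading control. ECL detection.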

A short description of data set [9]: Antiproliferative activity against human HCT116 cells after 72 hrs by SRB or MTT assay. It counts as functional, cell-based. As to conditions: HCT-116, 72 h. The procedure, abridged:
(§3)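 Cells seeded, exposed next day to a range of concentrations for 72 h. Growth read by sulforhodamine B or MTT. IC50 from four-parameter concentration-response fit. Each concentration tested at least in triplicate, with at least 2 experiments.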
On the technique in general: Formazan colour is commonly taken as a measure of viable cells.

In data set [10] the test system is NCI-H1299. Briefly: Antiproliferative activity against human NCI-H1299 cells after 72 hrs by SRB or MTT assay. It is filed as functional, cell-based. The following applies: NCI-H1299, 72 h. The procedure, abridged: as §3
The subject of data set [11] is NCI-H358. Nature of the data set: Antiproliferative activity against human NCI-H358 cells after 72 hrs by SRB or MTT assay. It counts as functional, cell-based. As to conditions: NCI-H358, 72 h. An outline of the steps: as §3
Data set [12] relates to NCI-H661. Nature of the data set: Antiproliferative activity against human NCI-H661 cells after 72 hrs by SRB or MTT assay. It is filed as functional, cell-based. The following applies: NCI-H661, 72 h. The procedure, abridged: as §3
A short description of data set [13]: Antiproliferative activity against human MGC803 cells after 72 hrs by SRB or MTT assay. It is filed as functional, cell-based. As to conditions: MGC-803, 72 h. The procedure, abridged:
as §3

A short description of data set [14]: Antitumor activity against human EBC1 cells xenografted in athymic nude mouse assessed as tumor growth inhibition at 6.25 mg/kg, po bid for 21 days measured twice a week during compound dosing relative to control. It counts as functional. The following applies: EBC-1, po, 504 h, read-out: TGI. The procedure, abridged: (§4)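 Nude mice bearing s.c. tumours. Cells were first grown s.c. to 700–800 mm³, then 1.5 mm³ fragments were transplanted s.c. into the right flank. Mice were randomised at 100–200 mm³ (n=6 treated, n=12 vehicle) and dosed orally twice daily for 21 days. Caliper measurement twice weekly; TV = length×width²/2. TGI taken on the final day versus vehicle; Student's t test.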

Data set [15] in a line: Antitumor activity against human MKN45 cells xenografted in athymic nude mouse assessed as tumor growth inhibition at 6.25 mg/kg, po bid for 21 days measured twice a week during compound dosing relative to control. The following applies: MKN-45, po, 504 h, read-out: TGI. It counts as functional. The procedure, abridged:
as §4

Data set [16] has as its system EBC-1. Briefly: Antitumor activity against human EBC1 cells xenografted in po dosed athymic nude mouse assessed as tumor growth inhibition administered bid for 21 days measured twice a week during compound dosing. It counts as functional, organism-based. The procedure, abridged: as §4
Data set [17] is described as follows: Selectivity ratio of IC50 for human U87MG cells to IC50 for human EBC1 cells. As to conditions: u-87mg atcc. It is filed as ADME, cell-based.
The nature of data set [18]: Selectivity ratio of IC50 for human 786-0 cells to IC50 for human MKN45 cells. It counts as ADME, cell-based. As to conditions: mkn-45. An outline of the steps: as §2
The nature of data set [19]: Selectivity ratio of IC50 for human SMMC7721 cells to IC50 for human MKN45 cells. It counts as ADME, cell-based. As to conditions: smmc-7721. An outline of the steps: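 Each cell line was seeded in 96-well plates, then exposed the next day to a range of compound concentrations for 72 h. Growth was read by SRB or MTT assay, and IC50 was fitted by a four-parameter concentration-response curve. Each concentration was run at least in triplicate, in at least 2 experiments. BaF3/TPR-Met are murine pre-B BaF3 cells transfected with TPR-MET cDNA and selected in puromycin.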

A short description of data set [20]: Selectivity ratio of IC50 for human HCT116 cells to IC50 for human MKN45 cells. It is filed as ADME, cell-based. The following applies: hct-116. The procedure, abridged: as §2
A short description of data set [21]: Selectivity ratio of IC50 for human NCI-H1299 cells to IC50 for human EBC1 cells. It is filed as ADME, cell-based. An outline of the steps: as §2
Data set [22] is described as follows: Selectivity ratio of IC50 for human NCI-H292 cells to IC50 for human EBC1 cells. It counts as ADME, cell-based. The procedure, abridged:
as §2

A short description of data set [23]: Selectivity ratio of IC50 for human NCI-H3122 cells to IC50 for mouse BAF3 cells expressing TPR-MET. It is filed as ADME, cell-based. An outline of the steps: as §2
A short description of data set [24]: Selectivity ratio of IC50 for human NCI-H460 cells to IC50 for human MKN45 cells. It counts as ADME, cell-based. The procedure, abridged: as §2

The source made the active and inactive calls. No cut-off for these calls is given here. Where only a bound is given, the exact number is not on record here.

Sequence of Proto-oncogene tyrosine-protein kinase ROS (Homo sapiens) (P08922 whole entry): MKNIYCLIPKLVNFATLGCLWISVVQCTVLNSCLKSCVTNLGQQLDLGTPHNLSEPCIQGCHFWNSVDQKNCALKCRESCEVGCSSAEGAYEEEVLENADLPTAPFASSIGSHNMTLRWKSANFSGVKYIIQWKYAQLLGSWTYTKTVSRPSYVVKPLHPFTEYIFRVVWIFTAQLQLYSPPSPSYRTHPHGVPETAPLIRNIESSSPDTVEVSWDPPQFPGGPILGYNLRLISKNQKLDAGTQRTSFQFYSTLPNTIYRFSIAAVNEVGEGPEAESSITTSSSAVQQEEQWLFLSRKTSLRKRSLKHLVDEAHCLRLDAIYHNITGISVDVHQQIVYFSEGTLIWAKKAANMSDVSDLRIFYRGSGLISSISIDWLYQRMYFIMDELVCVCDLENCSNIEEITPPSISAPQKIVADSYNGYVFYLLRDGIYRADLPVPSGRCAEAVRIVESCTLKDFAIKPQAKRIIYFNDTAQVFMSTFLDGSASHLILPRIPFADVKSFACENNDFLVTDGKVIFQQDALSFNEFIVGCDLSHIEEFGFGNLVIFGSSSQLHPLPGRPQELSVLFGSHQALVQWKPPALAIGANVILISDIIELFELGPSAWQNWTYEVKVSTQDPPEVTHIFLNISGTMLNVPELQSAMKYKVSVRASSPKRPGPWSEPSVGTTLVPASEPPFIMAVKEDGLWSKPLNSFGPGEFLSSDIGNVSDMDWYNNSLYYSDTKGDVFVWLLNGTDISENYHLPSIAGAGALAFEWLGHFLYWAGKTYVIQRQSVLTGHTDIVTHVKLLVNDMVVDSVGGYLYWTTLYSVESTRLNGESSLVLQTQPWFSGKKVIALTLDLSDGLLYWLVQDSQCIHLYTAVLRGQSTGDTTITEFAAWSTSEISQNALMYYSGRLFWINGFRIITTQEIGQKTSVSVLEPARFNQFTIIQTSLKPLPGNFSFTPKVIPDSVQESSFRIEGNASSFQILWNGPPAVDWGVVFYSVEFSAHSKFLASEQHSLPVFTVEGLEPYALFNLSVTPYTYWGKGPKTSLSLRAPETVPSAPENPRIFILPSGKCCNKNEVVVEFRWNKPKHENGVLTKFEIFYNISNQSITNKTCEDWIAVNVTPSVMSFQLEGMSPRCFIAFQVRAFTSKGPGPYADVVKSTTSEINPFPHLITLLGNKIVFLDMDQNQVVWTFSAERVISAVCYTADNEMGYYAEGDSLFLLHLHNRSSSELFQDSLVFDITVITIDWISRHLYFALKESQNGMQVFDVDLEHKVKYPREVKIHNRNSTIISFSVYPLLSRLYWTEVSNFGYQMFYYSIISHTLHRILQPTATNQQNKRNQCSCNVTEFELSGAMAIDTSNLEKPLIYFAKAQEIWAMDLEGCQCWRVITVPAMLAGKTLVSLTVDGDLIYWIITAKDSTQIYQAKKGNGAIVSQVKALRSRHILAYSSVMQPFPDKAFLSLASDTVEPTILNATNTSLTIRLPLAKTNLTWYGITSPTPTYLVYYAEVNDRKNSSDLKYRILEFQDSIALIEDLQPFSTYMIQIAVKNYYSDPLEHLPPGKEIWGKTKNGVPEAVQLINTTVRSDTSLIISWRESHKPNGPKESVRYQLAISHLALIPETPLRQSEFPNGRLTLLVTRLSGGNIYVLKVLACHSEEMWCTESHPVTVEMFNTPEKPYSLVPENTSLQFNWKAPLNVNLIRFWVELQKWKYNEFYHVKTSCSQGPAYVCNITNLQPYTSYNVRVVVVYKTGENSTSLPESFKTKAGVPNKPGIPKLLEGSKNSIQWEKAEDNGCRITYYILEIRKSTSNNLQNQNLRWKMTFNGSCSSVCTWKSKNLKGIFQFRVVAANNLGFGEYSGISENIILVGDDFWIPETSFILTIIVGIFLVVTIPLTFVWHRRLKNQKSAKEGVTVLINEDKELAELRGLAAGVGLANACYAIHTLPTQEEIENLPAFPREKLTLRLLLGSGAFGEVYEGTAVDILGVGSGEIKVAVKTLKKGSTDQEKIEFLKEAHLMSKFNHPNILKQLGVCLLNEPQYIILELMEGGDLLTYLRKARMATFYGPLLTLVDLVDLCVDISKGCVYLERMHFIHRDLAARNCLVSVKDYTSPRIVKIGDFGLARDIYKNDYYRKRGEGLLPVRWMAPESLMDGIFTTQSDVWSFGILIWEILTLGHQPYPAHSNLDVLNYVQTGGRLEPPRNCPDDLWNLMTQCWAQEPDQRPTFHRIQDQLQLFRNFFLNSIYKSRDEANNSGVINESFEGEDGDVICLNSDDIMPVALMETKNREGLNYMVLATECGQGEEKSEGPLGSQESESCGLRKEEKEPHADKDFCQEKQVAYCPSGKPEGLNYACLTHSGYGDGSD
Sequence of Tyrosine-protein kinase receptor TYRO3 (Homo sapiens) (Q06418 whole entry): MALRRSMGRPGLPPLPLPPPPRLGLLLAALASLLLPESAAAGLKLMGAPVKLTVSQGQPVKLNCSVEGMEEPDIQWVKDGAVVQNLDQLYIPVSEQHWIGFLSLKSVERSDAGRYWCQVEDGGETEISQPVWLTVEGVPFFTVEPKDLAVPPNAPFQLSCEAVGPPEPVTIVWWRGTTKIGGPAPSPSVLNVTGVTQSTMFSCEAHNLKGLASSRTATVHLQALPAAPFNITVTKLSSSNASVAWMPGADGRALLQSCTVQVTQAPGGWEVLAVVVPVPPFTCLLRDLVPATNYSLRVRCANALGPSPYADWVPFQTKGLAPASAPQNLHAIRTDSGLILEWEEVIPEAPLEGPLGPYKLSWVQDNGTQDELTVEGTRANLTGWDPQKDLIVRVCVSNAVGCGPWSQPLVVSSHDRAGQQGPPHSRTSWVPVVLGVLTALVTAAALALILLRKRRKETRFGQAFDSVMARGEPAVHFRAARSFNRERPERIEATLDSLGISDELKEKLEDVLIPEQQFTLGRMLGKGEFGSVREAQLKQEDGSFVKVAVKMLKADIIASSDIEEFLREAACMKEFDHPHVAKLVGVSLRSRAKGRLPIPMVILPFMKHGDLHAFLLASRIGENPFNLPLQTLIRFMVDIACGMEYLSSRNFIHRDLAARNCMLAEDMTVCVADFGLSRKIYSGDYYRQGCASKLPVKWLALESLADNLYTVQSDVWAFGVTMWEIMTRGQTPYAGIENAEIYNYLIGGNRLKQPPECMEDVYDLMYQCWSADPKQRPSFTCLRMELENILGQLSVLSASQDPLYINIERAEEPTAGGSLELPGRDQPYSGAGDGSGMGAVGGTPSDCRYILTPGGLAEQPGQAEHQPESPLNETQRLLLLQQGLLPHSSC

Regarding `Fc1ccc(-c2cnc3nnc(C(F)(F)c4ccc5ncccc5c4)n3n2)cc1`, the Vd in data set [1] was 4.89 L/kg. For the same compound, the inhibition in data set [2] stood at 10.1%; in data set [3] it was 10.6%. Further, the “Ratio IC50” value in [4], in [5], in data set [6], in data set [17], in data set [18] and in data set [19] was 10000 in each case. Further, the “Ratio IC50” value in data set [20], in data set [21], in [22], in data set [23] and in [24] was 10000 each time. For the same compound, the inhibition result in [7] and in data set [8] was “Active” in each case. Besides, the IC50 in [9], in data set [10], in data set [11], in [12] and in data set [13] was over 10 µM each time. The inhibition in vivo at 6.25 mg/kg in data set [14] stood at 56.9%; in data set [15] it was 46.8%. In addition, the TGI result in [16] is “Dose-dependent effect”.

Usually inhibition stands for the relative decrease from the control value, in per cent. What is called IC50 is the concentration that inhibits the measured activity by half. High values mean weaker potency in that assay, low ones greater potency in that assay.
